Measurements: ChEMBL document CHEMBL1122735, “Synthesis and activity of novel nitropyrazines for use as hypoxic cell radiosensitizers” (J Med Chem, 1984)

Columns and labels:
[1] = Compound was evaluated for the chronic aerobic cytotoxicity in chinese hamster lung fibroblast like cells after 7 days exposure in air at 37 degree Centigrade; format: cell-based, Cricetulus griseus; settings: 168 h
Method in brief: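 V79 379A Chinese hamster lung fibroblast-like cells kept in Eagle's MEM with fcs. Cells plated in Petri dishes and held with a range of sensitizer concentrations for 7 days at 37 °C in air plus 5% CO2, then colonies scored. The concentration reducing colony number to 50% was estimated.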

[2] = Sensitizer enhancement ratio was reported at 10E-3 mol/dmE-3 concentration.
Method in brief: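 Asynchronous log-phase V79 379A cells, attached to glass dishes, irradiated at room temperature with 250 kVp X-rays (0.5 mm Cu + 0.8 mm Al filter, 3.26 gray min-1) in the presence of sensitizer, triplicate dishes per point; colonies scored. ER = dose for 10^-2 survival without sensitizer divided by dose with sensitizer, or ratio of final linear survival-curve slopes.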

[3] = Partition coefficient which was measured in octanol-buffer system at pH 7, 22 degree Centigrade; format: physicochemical; settings: octanol/water
Method in brief: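 Partition coefficient taken as C(octanol)/C(pH 7 buffer) at 22 °C.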

[4] = Compound was evaluated for the acute cytotoxicity chinese hamster lung fibroblast like cells after 2 hr exposure in nitrogen at 22 degree Centigrade; format: cell-based, Cricetulus griseus
Method in brief: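 V79 379A Chinese hamster lung fibroblast-like cells, taken from log-phase suspension culture, allowed to attach to glass dishes in Eagle's MEM + 10% fcs at 37 °C for 2-3 h. Exposed to a range of sensitizer concentrations for 2 h at room temperature (22 °C) under N2 + 5% CO2. Sensitizer then replaced with fresh medium, followed by 7 days at 37 °C in air + 5% CO2 and colony scoring. Value is the concentration giving 75% colony-forming survival.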

SMILES | Cytotoxicity [1] | Ratio [2] | Partition coefficient [3] | Acute toxicity [4]
CC(=O)Nc1nc(NC(CO)C(O)CO)c(Cl)nc1[N+](=O)[O-] (stereo not given) | 400 µM | 1.35 | 0.22 | > 3.3 mM
CC(=O)Nc1nc(N2CCN(C)CC2)c(Cl)nc1[N+](=O)[O-] | 25 µM | 1.5 | 3.18 | 0.16 mM
Nc1nc(NCCO)c(Cl)nc1[N+](=O)[O-] | 260 µM | 1.22 | 1.32 | > 3 mM
COCC(O)Cn1ccnc1[N+](=O)[O-] (stereo not given) [MISONIDAZOLE] | 1300 µM | – | 0.48 | 30 mM
Nc1nc(NCC(O)CO)c(Cl)nc1[N+](=O)[O-] (stereo not given) | 580 µM | 1.25 | 0.6 | > 4 mM
O=[N+]([O-])c1nccnc1NCC(O)CO (stereo not given) | 27 µM | 1.71 | 0.32 | 0.7 mM
COC(=O)c1nc(NCC(O)CO)cnc1[N+](=O)[O-] (stereo not given) | > 500 µM | 1.3 | 0.79 | > 5 mM
O=[N+]([O-])c1cnc(NC(CO)C(O)CO)cn1 (stereo not given) | 650 µM | 1.1 | 0.13 | > 5 mM
CC(=O)Nc1nc(NCC(O)CO)c(Cl)nc1[N+](=O)[O-] (stereo not given) | 96 µM | 1.3 | 1.01 | 4 mM
